{"data": "Measurements gathered from unrelated publications", "note": "Protocols differ between the studies behind these lines."}
{"SMILES": "CC(C)=CCC[C@](C)(O[C@@H]1O[C@H](CO)[C@@H](O)[C@H](O)[C@H]1O)[C@H]1CC[C@]2(C)[C@@H]1[C@H](O)C[C@@H]1[C@@]3(C)CC[C@H](O)C(C)(C)[C@@H]3CC[C@]12C", "test system": "mouse, plasma", "conditions": "oral, 10 mg/kg", "quantity": "half-life", "result": "14 h"}
{"SMILES": "CN(C)C1(CNC(=O)c2ccc3c(c2)CCN3C(=O)c2ccccc2)CCOCC1", "test system": "male C57BL/6 mouse, brain", "conditions": "intraperitoneal, 50 mg/kg, 2 h", "quantity": "concentration", "result": "39 ng/g"}
{"SMILES": "Cc1[nH]c(C)c(S(=O)(=O)Nc2ccc(S(F)(F)(F)(F)F)cc2)c1C(=O)N1CCC(F)(F)C1", "test system": "mouse, plasma", "conditions": "intraperitoneal, 40 mg/kg", "quantity": "half-life", "result": "2.64 h"}
{"SMILES": "CC(C)[C@]12O[C@H]1[C@@H]1O[C@]13[C@]1(O[C@H]1C[C@H]1C4=C(CC[C@@]13C)C(=O)OC4)[C@@H]2O", "test system": "SCID mouse, plasma", "conditions": "intravenous, 0.6 mg/kg", "quantity": "half-life", "result": "0.16 h"}
{"SMILES": "COc1cc(C(=O)c2nc(-c3cccc4[nH]ccc34)c[nH]2)cc(OC)c1OC", "test system": "male CD-1 mouse, plasma", "conditions": "intraperitoneal, 15 mg/kg", "quantity": "half-life", "result": "0.95 h"}
{"SMILES": "CCOC(=O)c1c(NC(=O)CNC(C)C)sc2c1CCCCC2", "test system": "male mouse, brain", "conditions": "intraperitoneal, 100 mg/kg, single dose", "quantity": "half-life", "result": "2.06 h"}
{"SMILES": "Cc1ncsc1-c1ccc([C@H](CC(=O)NCCOCCOCCOCCOCCOCCC(=O)N2CCC(Nc3cc(C(=O)NC[C@H](O)CN4CCc5ccccc5C4)ncn3)CC2)NC(=O)[C@@H]2C[C@@H](O)CN2C(=O)[C@@H](NC(=O)C2(F)CC2)C(C)(C)C)cc1", "test system": "male Swiss mouse, plasma", "conditions": "intraperitoneal, 50 mg/kg, 8 h, single dose", "quantity": "concentration", "result": "> 200 nM"}
{"SMILES": "CC(C)CC(=O)OC[C@H]1O[C@@](C#N)(c2ccc3c(N)ncnn23)[C@H](O)[C@@H]1O", "test": "metabolic stability", "test system": "dog, hepatocytes", "conditions": "5 µM", "quantity": "hepatocyte CLint", "result": "> 318 µL/min/10⁶ cells"}
